From ChEMBL document CHEMBL1126896, “Preparation and anti-HIV activity of O-acylated heparin and dermatan sulfate derivatives with low anticoagulant effect” (J Med Chem, 1993)

Tests used:
[1] = tested on: MT4; test: Effective concentration to achieve 50% protection of MT-4 cells against the cytopathic effect of HIV-2; type: functional, cell-based
[2] = tested on: MT4; test: Selectivity index for CC50 (cytotoxic concentration based on reduction of viability of mock-infected MT-4 cells) to that of EC50 against HIV-2; type: functional
Summary of the method: (§1)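 MT-4 cells at 3 × 10^5 cells/mL were infected with HIV-1 IIIB or HIV-2 ROD at 100 CCID50/mL, or mock-infected, alongside serial compound dilutions. Viability was read by MTT after 5 days at 37 °C. CC50 comes from mock-infected cells and EC50 from protection against cytopathicity. Index = CC50/EC50.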

[3] = tested on: MT4; test: Selectivity index for CC50 (cytotoxic concentration based on the reduction of the viability of mock-infected MT-4 cells) to that of EC50 against HIV-1; type: functional; summary of the method: as §1
[4] = In vitro anticoagulant activity determined by clotting test of activated partial thromboplastin time (APTT) on a pool of human plasma; type: functional
Summary of the method: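 Activated partial thromboplastin time clotting test on pooled human plasma, run on an automatic coagulometer. Activities were calculated according to the European Pharmacopoeia.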

[5] = tested on: MT4; test: Effective concentration to achieve 50% protection of MT-4 cells against the cytopathic effect of HIV-1; type: functional, cell-based
[6] = tested on: HuT78; test: Giant-cell formation between persistently HIV-1 infected HUT-78 cells and uninfected MOLT-4 cells; type: functional, cell-based
Summary of the method: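 MOLT-4 cells were co-cultured with an equal number of HUT-78 cells persistently infected with HIV-1 IIIB or HIV-2 ROD, with varying compound concentrations. Syncytia were counted by flow cytofluorography after 24 h. EC50 is the concentration giving 50% protection against giant-cell formation.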

[7] = Homo sapiens, MT4, read-out: EC50
[8] = Homo sapiens, HuT78, read-out: EC50

Compound `CCCC(=O)O[C@@H]1[C@@H](OC(C)=O)[C@H](O[C@H]2[C@@H](OS(=O)(=O)[O-])[C@@H](NS(=O)(=O)[O-])[C@@H](O[C@@H]3C(C(=O)[O-])O[C@@H](O[C@H]4[C@H](OC(=O)CCC)[C@@H](CO)O[C@@H]4COS(=O)(=O)[O-])[C@H](OS(=O)(=O)[O-])[C@H]3OC(=O)CCC)O[C@@H]2COS(=O)(=O)[O-])O[C@H](C(=O)[O-])[C@H]1O[C@H]1O[C@H](COS(=O)(=O)[O-])[C@@H](O[C@@H]2O[C@@H](C(=O)[O-])[C@@H](O)[C@H](OC(=O)CCC)[C@H]2OC(C)=O)[C@H](OC(=O)CCC)[C@H]1NC(C)=O.[Na+].[Na+].[Na+].[Na+].[Na+].[Na+].[Na+].[Na+].[Na+]` (stereo not given in full) has an EC50 [1, 7] of 0.24 µg/mL, a Selectivity index [2] of 15.4 and a Selectivity index [3] of 89. For the same compound, the APTT [4] was 11 IU mg-1, the EC50 [5, 7] was 0.53 µg/mL and the EC50 [6, 8] was 15.4 µg/mL.

In the case of `CC(=O)N[C@H]1[C@@H](O[C@H]2[C@H](OC(C)=O)[C@@H](OC(C)=O)[C@H](O[C@H]3[C@@H](OS(=O)(=O)[O-])[C@@H](NS(=O)(=O)[O-])[C@@H](O[C@@H]4C(C(=O)[O-])O[C@@H](O[C@H]5[C@H](OC(C)=O)[C@@H](CO)O[C@@H]5COS(=O)(=O)[O-])[C@H](OS(=O)(=O)[O-])[C@H]4OC(C)=O)O[C@@H]3COS(=O)(=O)[O-])O[C@@H]2C(=O)[O-])O[C@H](COS(=O)(=O)[O-])[C@@H](O[C@@H]2O[C@@H](C(=O)[O-])[C@@H](O)[C@H](OC(C)=O)[C@H]2OC(C)=O)[C@@H]1OC(C)=O.[Na+].[Na+].[Na+].[Na+].[Na+].[Na+].[Na+].[Na+].[Na+]` (stereo not given in full), the EC50 [1, 7] is reported as 0.46 µg/mL, the Selectivity index [2] is reported as 1087 and the Selectivity index [3] is reported as 76. For the same compound, the APTT [4] was 26 IU mg-1, the EC50 [5, 7] was 6.5 µg/mL and the EC50 [6, 8] was 6.4 µg/mL.

With `CCCCCC(=O)OC/C(=C\C(=O)[O-])OC1OC(COS(=O)(=O)[O-])C(OC2OC(C(=O)[O-])C(OC3OC(COS(=O)(=O)[O-])C(OC4OC(C(=O)[O-])C(OC5OC(CS(=O)(=O)[O-])C(O)C(OC(=O)CCCCC)C5NS(=O)(=O)[O-])C(OC(=O)CCCCC)C4OS(=O)(=O)[O-])C(OC(=O)CCCCC)C3NS(=O)(=O)[O-])C(OC(=O)CCCCC)C2OS(=O)(=O)[O-])C(OC(=O)CCCCC)C1NS(=O)(=O)[O-].[Na+].[Na+].[Na+].[Na+].[Na+].[Na+].[Na+].[Na+].[Na+].[Na+].[Na+]` (stereo in doubt; 2e) the EC50 ([1]; mt4) was 1.71 µg/mL, the Selectivity index [2] was >294 and the Selectivity index [3] was >1613. It also gave an APTT [4] of 7 IU mg-1, an EC50 ([5]; mt4) of 0.31 µg/mL and an EC50 ([6]; hut78) of 2.9 µg/mL.

Compound `CCCC(=O)OC/C(=C\C(=O)[O-])O[C@H]1O[C@H](COS(=O)(=O)[O-])[C@@H](O[C@@H]2O[C@@H](C(=O)[O-])[C@@H](O[C@H]3O[C@H](COS(=O)(=O)[O-])[C@@H](O[C@@H]4O[C@@H](C(=O)[O-])[C@@H](O[C@H]5O[C@H](CS(=O)(=O)[O-])[C@@H](O)[C@H](OC(=O)CCC)[C@H]5NS(=O)(=O)[O-])[C@H](OC(=O)CCC)[C@H]4OS(=O)(=O)[O-])[C@H](OC(=O)CCC)[C@H]3NS(=O)(=O)[O-])[C@H](OC(=O)CCC)[C@H]2OS(=O)(=O)[O-])[C@H](OC(=O)CCC)[C@H]1NS(=O)(=O)[O-].[Na+].[Na+].[Na+].[Na+].[Na+].[Na+].[Na+].[Na+].[Na+].[Na+].[Na+]` (stereo in doubt; 3b) has an EC50 ([1]; mt4) of 1.94 µg/mL, a Selectivity index [2] of 185 and a Selectivity index [3] of 1121. For the same compound, the APTT [4] was 5 IU mg-1 and the EC50 ([5]; mt4) was 0.32 µg/mL.

`CCCC(=O)OC/C(=C\C(=O)[O-])O[C@H]1O[C@H](COS(=O)(=O)[O-])[C@@H](O[C@@H]2O[C@@H](C(=O)[O-])[C@@H](O[C@H]3O[C@H](COS(=O)(=O)[O-])[C@@H](O[C@@H]4O[C@@H](C(=O)[O-])[C@@H](O[C@H]5O[C@H](CS(=O)(=O)[O-])[C@@H](O)[C@H](OC(=O)CCC)[C@H]5NS(=O)(=O)[O-])[C@H](OC(=O)CCC)[C@H]4OS(=O)(=O)[O-])[C@H](OC(=O)CCC)[C@H]3NS(=O)(=O)[O-])[C@H](OC(=O)CCC)[C@H]2OS(=O)(=O)[O-])[C@H](OC(=O)CCC)[C@H]1NS(=O)(=O)[O-].[Na+].[Na+].[Na+].[Na+].[Na+].[Na+].[Na+].[Na+].[Na+].[Na+].[Na+]` (stereo in doubt; 3d) showed an EC50 ([1]; mt4) of 0.36 µg/mL, a Selectivity index [2] of 914 and a Selectivity index [3] of 1480. The APTT [4] was 9 IU mg-1, the EC50 ([5]; mt4) was 0.21 µg/mL and the EC50 ([6]; hut78) was 10.3 µg/mL.

With `CCCC(=O)OC/C(=C\C(=O)[O-])O[C@H]1O[C@H](COS(=O)(=O)[O-])[C@@H](O[C@@H]2O[C@@H](C(=O)[O-])[C@@H](O[C@H]3O[C@H](COS(=O)(=O)[O-])[C@@H](O[C@@H]4O[C@@H](C(=O)[O-])[C@@H](O[C@H]5O[C@H](CS(=O)(=O)[O-])[C@@H](O)[C@H](OC(=O)CCC)[C@H]5NS(=O)(=O)[O-])[C@H](OC(=O)CCC)[C@H]4OS(=O)(=O)[O-])[C@H](OC(=O)CCC)[C@H]3NS(=O)(=O)[O-])[C@H](OC(=O)CCC)[C@H]2OS(=O)(=O)[O-])[C@H](OC(=O)CCC)[C@H]1NS(=O)(=O)[O-].[Na+].[Na+].[Na+].[Na+].[Na+].[Na+].[Na+].[Na+].[Na+].[Na+].[Na+]` (stereo in doubt; 3e) the EC50 ([1]; mt4) was 0.28 µg/mL, the Selectivity index [2] was 1261 and the Selectivity index [3] was 1357. For the same compound, the APTT [4] was 11 IU mg-1, the EC50 ([5]; mt4) was 0.26 µg/mL and the EC50 ([6]; hut78) was 1.5 µg/mL.
